Laboratory results: ChEMBL document CHEMBL1124240, “Substrate analogue inhibitors of the IgA1 proteinases from Neisseria gonorrhoeae” (J Med Chem, 1988)
Several values for one entry are separate records, joined by “and”; a condition that tells them apart may be missing. Equal values may be shown once. Bridge positions count the residues as written; N and C are the ends. Peptide text beside a SMILES is read from it. I, II: the chains in the order shown.

These compounds were tested against T1, IgA-specific serine endopeptidase autotransporter (Neisseria gonorrhoeae, UniProt P09790) (assay: Tested for inhibitory activity against IgA1 proteinase in 40% TFE).
T1 sequence (P09790 whole entry): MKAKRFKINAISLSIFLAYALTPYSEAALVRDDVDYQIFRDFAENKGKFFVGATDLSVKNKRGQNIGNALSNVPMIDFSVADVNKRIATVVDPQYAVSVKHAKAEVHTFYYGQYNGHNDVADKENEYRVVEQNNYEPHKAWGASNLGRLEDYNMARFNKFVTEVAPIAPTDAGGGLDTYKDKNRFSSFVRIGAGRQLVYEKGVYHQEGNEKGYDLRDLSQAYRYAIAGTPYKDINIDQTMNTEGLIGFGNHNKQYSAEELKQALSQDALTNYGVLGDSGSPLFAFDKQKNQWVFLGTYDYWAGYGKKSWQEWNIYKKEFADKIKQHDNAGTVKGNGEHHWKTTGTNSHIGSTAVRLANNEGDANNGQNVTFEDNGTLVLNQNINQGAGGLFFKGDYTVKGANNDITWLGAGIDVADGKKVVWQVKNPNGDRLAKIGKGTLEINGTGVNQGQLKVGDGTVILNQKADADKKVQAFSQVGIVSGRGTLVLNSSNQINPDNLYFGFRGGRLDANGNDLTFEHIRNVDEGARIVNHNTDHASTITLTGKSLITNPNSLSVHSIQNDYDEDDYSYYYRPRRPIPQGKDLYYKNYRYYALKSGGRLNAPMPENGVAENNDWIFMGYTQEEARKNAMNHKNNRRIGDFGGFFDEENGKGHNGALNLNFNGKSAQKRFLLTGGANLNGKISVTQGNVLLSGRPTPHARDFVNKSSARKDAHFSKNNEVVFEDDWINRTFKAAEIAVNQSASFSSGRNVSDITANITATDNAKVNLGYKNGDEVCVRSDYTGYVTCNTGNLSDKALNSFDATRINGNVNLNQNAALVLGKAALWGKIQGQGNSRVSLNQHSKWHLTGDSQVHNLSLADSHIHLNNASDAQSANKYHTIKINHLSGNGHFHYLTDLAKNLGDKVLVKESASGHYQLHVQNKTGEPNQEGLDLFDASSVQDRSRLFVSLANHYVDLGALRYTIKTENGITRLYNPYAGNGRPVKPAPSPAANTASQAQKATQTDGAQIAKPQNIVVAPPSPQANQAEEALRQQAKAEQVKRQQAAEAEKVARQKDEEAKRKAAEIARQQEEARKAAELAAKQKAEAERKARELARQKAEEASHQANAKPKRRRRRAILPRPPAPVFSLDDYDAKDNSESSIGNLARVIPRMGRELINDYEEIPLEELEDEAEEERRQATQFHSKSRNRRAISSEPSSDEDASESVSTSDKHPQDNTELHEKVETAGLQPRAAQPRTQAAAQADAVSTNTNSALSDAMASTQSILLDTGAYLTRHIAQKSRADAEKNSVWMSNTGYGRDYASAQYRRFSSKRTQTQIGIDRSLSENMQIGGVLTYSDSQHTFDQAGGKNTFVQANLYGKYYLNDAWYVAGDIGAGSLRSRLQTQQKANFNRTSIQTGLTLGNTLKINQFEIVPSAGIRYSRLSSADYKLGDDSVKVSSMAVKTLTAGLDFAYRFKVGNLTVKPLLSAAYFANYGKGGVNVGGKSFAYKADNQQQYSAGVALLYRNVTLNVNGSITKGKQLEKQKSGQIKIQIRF
Summary of the method: (§1)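 Buffer contained 40% trifluoroethanol to dissolve the peptide. Type 1 and type 2 N. gonorrhoeae IgA1 proteinases (partially purified) were preincubated with inhibitor for 30 min at 37 °C, then cleaved 125I-labelled monomeric human IgA1. Samples were taken every 10 min over 30 min, boiled and run on SDS-PAGE. Fd/Fc/α-chain segment counts gave percent cleavage, and the rate was taken from the slope.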
With `CC(=O)N[C@H](C(=O)N1CCC[C@H]1C(=O)N1CCC[C@H]1C(=O)N[C@@H](CSSC[C@H](NC(=O)[C@@H]1CCCN1C(=O)[C@@H]1CCCN1C(=O)[C@@H](NC(C)=O)[C@@H](C)O)C(=O)N1CCC[C@H]1C(=O)N[C@@H](CO)C(=O)N1CCC[C@H]1C(=O)N[C@@H](CO)C(N)=O)C(=O)N1CCC[C@H]1C(=O)N[C@@H](CO)C(=O)N1CCC[C@H]1C(=O)N[C@@H](CO)C(N)=O)[C@@H](C)O` (I: Ac-TPPCPSPS-NH2 / II: Ac-TPPCPSPS-NH2; disulfide I:4-II:4) the IC50 was 200 µM.

The compounds below were run against IgA-specific serine endopeptidase autotransporter (Neisseria gonorrhoeae) (UniProt P09790) (assay: Percent inhibition was tested against IgA1 proteinase at 0.30 mM).
Chain of IgA-specific serine endopeptidase autotransporter (Neisseria gonorrhoeae) (P09790 whole entry): as above
Summary of the method: (§2)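 Type 1 and type 2 IgA1 proteinases from N. gonorrhoeae, partially purified from cell-free defined-medium cultures and stored at -70 °C. Peptides were in 0.05 M Tris-HCl, pH 7.5, and preincubated with enzyme for 30 min at 37 °C. Substrate was monoclonal monomeric human serum IgA1, 125I-labelled. Samples were taken at 10-min intervals over 30 min and run on SDS-PAGE with autoradiography. Fd, Fc and uncleaved α-chain bands were counted, and the rate came from the slope of percent cleavage versus time.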
Work on `C[C@H](O)[C@H](NC(=O)[C@@H]1CCCN1C(=O)[C@@H]1CCCN1C(=O)[C@@H](N)[C@@H](C)O)C(=O)N1CCC[C@H]1C(=O)N[C@@H](CO)C(=O)N1CCC[C@H]1C(=O)N[C@@H](CO)C(=O)N[C@H](C(=O)N1CCC[C@H]1C(=O)N1CCC[C@H]1C(=O)N[C@H](C(=O)N1CCC[C@H]1C(=O)N[C@@H](CO)N1CCC[C@H]1C(=O)N[C@@H](CO)C(=O)O)[C@@H](C)O)[C@H](C)O` yielded an inhibition of 19%.

These compounds were tested against IgA-specific serine endopeptidase autotransporter (Neisseria gonorrhoeae) (UniProt P09790) (assay: Tested for inhibitory activity against IgA1 proteinase at >2 mM).
Summary of the method: as §2
`CC(=O)N[C@H](C(=O)N1CCC[C@H]1C(=O)N1CCC[C@H]1C(=O)N[C@H](C(=O)N1CCC[C@H]1C(=O)N[C@@H](CSSC[C@H](NC(=O)[C@@H]1CCCN1C(=O)[C@@H](NC(=O)[C@@H]1CCCN1C(=O)[C@@H]1CCCN1C(=O)[C@@H](NC(C)=O)[C@@H](C)O)[C@@H](C)O)C(=O)N1CCC[C@H]1C(=O)N[C@@H](CO)C(N)=O)C(=O)N1CCC[C@H]1C(=O)N[C@@H](CO)C(N)=O)[C@H](C)O)[C@@H](C)O` showed an inhibition of 0%.

What follows are compounds tested against T1, IgA-specific serine endopeptidase autotransporter (assay: Tested for inhibitory activity against IgA1 proteinase).
Summary of the method: as §2
`CC(=O)N[C@H](C(=O)N1CCC[C@H]1C(=O)N1CCC[C@H]1C(=O)N[C@H](C(=O)N1CCC[C@H]1C(=O)N[C@@H](CO)C(=O)N1CCC[C@H]1C(=O)N[C@@H](CSSC[C@H](NC(=O)[C@@H]1CCCN1C(=O)[C@H](CO)NC(=O)[C@@H]1CCCN1C(=O)[C@@H](NC(=O)[C@@H]1CCCN1C(=O)[C@@H]1CCCN1C(=O)[C@@H](NC(C)=O)[C@@H](C)O)[C@@H](C)O)C(N)=O)C(N)=O)[C@@H](C)O)[C@@H](C)O` was tested, and the IC50 was 3300 µM.
`CC(=O)N[C@H](C(=O)N1CCC[C@H]1C(=O)N1CCC[C@H]1C(=O)N[C@H](C(=O)N1CCC[C@H]1C(=O)N[C@@H](CSSC[C@H](NC(=O)[C@@H]1CCCN1C(=O)[C@@H](NC(=O)[C@@H]1CCCN1C(=O)[C@@H]1CCCN1C(=O)[C@@H](NC(C)=O)[C@@H](C)O)[C@@H](C)O)C(=O)N1CCC[C@H]1C(=O)N[C@@H](CO)C(N)=O)C(=O)N1CCC[C@H]1C(=O)N[C@@H](CO)C(N)=O)[C@@H](C)O)[C@@H](C)O` was tested, and the IC50 was 5150 µM.
In the case of `CC(=O)N[C@@H](CSSC[C@H](NC(C)=O)C(=O)N1CCC[C@H]1C(=O)N1CCC[C@H]1C(=O)N[C@H](C(=O)N1CCC[C@H]1C(=O)N[C@@H](CO)C(=O)N1CCC[C@H]1C(=O)N[C@@H](CO)C(N)=O)[C@@H](C)O)C(=O)N1CCC[C@H]1C(=O)N1CCC[C@H]1C(=O)N[C@H](C(=O)N1CCC[C@H]1C(=O)N[C@@H](CO)C(=O)N1CCC[C@H]1C(=O)N[C@@H](CO)C(N)=O)[C@@H](C)O` (I: Ac-CPPTPSPS-NH2 / II: Ac-CPPTPSPS-NH2; disulfide I:1-II:1), the IC50 is reported as 1810 µM and 3450 µM.
In the case of Ac-CPPTPSPS-NH2, the IC50 is reported as 310 µM and 120 µM.
With Ac-TPPTPCPS-NH2 the IC50 was 200 µM and 50 µM.
Ac-TPPTPSPC-NH2 was tested, and the IC50 was 1030 µM and 490 µM.
With Ac-TPPTPSPS-NH2 the IC50 was 9350 µM and 6680 µM.
In the case of Ac-TPPTPSPS-OH, the IC50 is reported as 1570 µM and 510 µM.
H-TPPTPSPS-NH2 was tested, and the IC50 was 400 µM and 180 µM.
H-TPPTPSPS-OH was tested, and the IC50 was 260 µM and 500 µM.
H-TPPTPSPSTPPTPSPS-OH was tested, and the IC50 was 310 µM.

What follows are compounds tested against T1, IgA-specific serine endopeptidase autotransporter (assay: Tested for inhibitory activity against IgA1 proteinase assayed in 40% TFE).
Summary of the method: as §1
`CC(=O)N[C@H](C(=O)N1CCC[C@H]1C(=O)N1CCC[C@H]1C(=O)N[C@@H](CSSC[C@H](NC(=O)[C@@H]1CCCN1C(=O)[C@@H]1CCCN1C(=O)[C@@H](NC(C)=O)[C@@H](C)O)C(=O)N1CCC[C@H]1C(=O)N[C@@H](CO)C(=O)N1CCC[C@H]1C(=O)N[C@@H](CO)C(N)=O)C(=O)N1CCC[C@H]1C(=O)N[C@@H](CO)C(=O)N1CCC[C@H]1C(=O)N[C@@H](CO)C(N)=O)[C@@H](C)O` (I: Ac-TPPCPSPS-NH2 / II: Ac-TPPCPSPS-NH2; disulfide I:4-II:4) was tested, and the IC50 was 170 µM.
